Measurements collected from several papers.
Lines come from different studies, so protocols differ.
Target: Phosphatidylinositol 3-kinase catalytic subunit type 3 (PIK3C3, Homo sapiens, UniProt Q8NEB9)

Structure (SMILES)	test	conditions	remaining binding [%]
Cc1cc(-n2nc(Cc3cc(F)cc(C(F)(F)F)c3)nc2C)ccc1C(N)=O	cell-free assay, competition with immobilised ligand	1 µM	100
COc1cnc(Nc2cccc(S(N)(=O)=O)c2)nc1N1CCN(c2ccccc2)C(=O)C1	binding, competition with immobilised ligand	1 µM	64
O=C(c1ccc(Nc2ncc(Cl)c(-c3cc4ccccc4s3)n2)cc1)N1CCC(N2CCCC2)CC1	binding, competition with immobilised ligand	1 µM	53
Nc1c(C(=O)NCc2ccc(C(=O)NCCCC3CCCCC3)cc2)cnn1-c1ccccc1	cell-free assay, competition with immobilised ligand	0.1 µM	99
Cc1cnn2ncc(-c3ccnc(N(C)C)n3)c2c1	binding	1 µM	87
c1ccc(N2CCN(Cc3nc4ccccc4[nH]3)CC2)nc1	cell-free assay, competition with immobilised ligand	1 µM	100
O=C(c1ccc(Nc2nccc(-c3cc4ccccc4s3)n2)cc1)N1CCC(N2CCCC2)CC1	binding, competition with immobilised ligand	1 µM	4.9
C=CC(=O)N1CCC(C(=O)NCC(=O)N2CCN(c3nc(-c4cnc(N)nc4C(F)F)nc(N4CCOCC4)n3)CC2)CC1	binding, competition with immobilised ligand	1 µM	4.5
Cc1c(NC(=O)c2cc(C(N)=O)nc3cc(F)ccc23)c(C(F)(F)F)nn1Cc1ccc(C(C)(C)C)cc1	cell-free assay, competition with immobilised ligand	1 µM	100
CN(CCCC(F)(F)F)c1nccc(-c2cnn3ncccc23)n1	binding	1 µM	100
O=C(O)c1cc(-c2ccc(C3CCNCC3)cc2)c2ccc(-c3ccc(C(F)(F)F)cc3)cc2c1	cell-free assay, competition with immobilised ligand	1 µM	100
COc1ncc2cc3ccccc3nc2c1C#N	cell-free assay, competition with immobilised ligand	5 µM	92
C[C@@H]1CCN(c2nccc(-c3cnn4ncccc34)n2)C1	binding	1 µM	70
CNC(=O)[C@@H]1CC[C@@H](n2c(-c3ccc4cnccc4c3)nc3ccc(C(=O)NCc4cccc(C(N)=O)c4)cc32)C1	binding, competition with immobilised ligand	1 µM	7.2
O=C(Nc1c[nH]nc1C(=O)NC1CCNCC1)c1cc(F)cc(F)c1	binding, competition with immobilised ligand	1 µM	90
c1cnn2ncc(-c3ccnc(N4CCC45COC5)n3)c2c1	binding	1 µM	48
Cc1cnc(Nc2ccc(C(=O)N3CCC(N4CCCC4)CC3)cc2)nc1-c1cc2ccccc2s1	binding, competition with immobilised ligand	1 µM	14
CN(C)c1nccc(-c2cnc3ncccn23)n1	binding	1 µM	48
c1cncc(-c2cccc(Nc3nccc(NC4CCCCC4)n3)c2)c1	binding, competition with immobilised ligand	10 µM	21
O=C(N[C@H]1CCCCC/C=C\C2C[C@@]2(C(=O)O)NC(=O)[C@@H]2C[C@@H](Oc3ccncc3)CN2C1=O)OC1CCCC1 (stereo partly drawn)	cell-free assay, competition with immobilised ligand	1 µM	100
N[C@@H]1CCN(c2nccc(-c3cnn4ncccc34)n2)C1	binding	1 µM	83
